Reference: ChEMBL document CHEMBL1821637, “Selective cytotoxicity of oxysterols through structural modulation on rings A and B. Synthesis, in vitro evaluation, and SAR” (J Med Chem, 2011)

Legend:
[1] = Cytotoxicity against human ARPE19 cells assessed as cell viability after 48 hrs by alamar blue assay; assay type: cell-based, ARPE-19; settings: Homo sapiens, ARPE-19, 48 h
How it was run: (§1)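 Alamar Blue viability assay on the human cell line named (origins given: HT-29 colorectal adenocarcinoma, HepG2 hepatocellular carcinoma, LAMA-84 myeloid leukemia, A549 lung adenocarcinoma, PC3 prostate metastasis, MCF-7 breast adenocarcinoma, ARPE-19 retinal pigment epithelium, BJ skin fibroblast). Exposure was 48 h. Sterol stocks were made in DMSO. IC50 is the concentration inhibiting 50% of cellular growth, given as the mean of at least three separate experiments.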

[2] = system: HT-29; experiment: Cytotoxicity against human HT-29 cells assessed as inhibition of cell growth after 96 hrs by alamar blue assay; assay type: functional, cell-based; settings: HT-29, 96 h
How it was run: (§2)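 HT-29 and ARPE-19 cells exposed for 96 h. ARPE-19 seeded at 5 10^3 cells/well for this period. Sterol stocks in DMSO. Viability by Alamar Blue. IC50 is the concentration inhibiting 50% of cellular growth, mean of at least three separate experiments.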

[3] = Cytotoxicity against human ARPE19 cells assessed as inhibition of cell growth after 96 hrs by alamar blue assay; assay type: cell-based; settings: ARPE-19, 96 h; how it was run: as §2
[4] = system: HT-29; experiment: Selectivity index, ratio of IC50 for human ARPE19 cells to IC50 for human HT-29 cells; assay type: functional
[5] = system: HT-29; experiment: Cytotoxicity against human HT-29 cells assessed as cell viability after 48 hrs by alamar blue assay; assay type: functional, cell-based; settings: HT-29, 48 h; how it was run: as §1

SMILES	IC50 [1] [µM]	IC50 [2] [µM]	IC50 [3] [µM]	Ratio IC50 [4]	IC50 [5] [µM]
CC(=O)O[C@H]1CC[C@@]2(C)C(=C[C@H](O)[C@H]3[C@@H]4CC[C@H]([C@H](C)CCCC(C)C)[C@@]4(C)CC[C@@H]32)C1	46.5	12.4	23.6	1.58	–
CC(=O)O[C@H]1CC[C@]2(C)[C@H]3CC[C@]4(C)[C@@H]([C@H](C)CCCC(C)C)CC[C@H]4[C@@H]3[C@@H](O)[C@@H](O)[C@@]2(O)C1	30.5	14.7	23.8	1.62	18.8
CC(=O)O[C@H]1CC[C@]2(C)[C@H]3CC[C@]4(C)[C@@H]([C@H](C)CCCC(C)C)CC[C@H]4[C@@H]3CC[C@@]2(O)[C@H]1O	32.5	17.7	21.8	1.75	18.6
CC(=O)O[C@H]1[C@@H](O)CC[C@]2(C)[C@H]3CC[C@]4(C)[C@@H]([C@H](C)CCCC(C)C)CC[C@H]4[C@@H]3CC[C@@]12O	37.4	18.7	22.3	2.46	15.2
CC(=O)O[C@H]1CC[C@]2(C)[C@H]3CC[C@]4(C)[C@@H]([C@H](C)CCCC(C)C)CC[C@H]4[C@@H]3[C@@H](OC(C)=O)[C@@H](O)[C@@]2(O)C1	29	16.6	19.5	1.44	20.1
CC(=O)O[C@H]1CC[C@]2(C)[C@H]3CC[C@]4(C)[C@@H]([C@H](C)CCCC(C)C)CC[C@H]4[C@@H]3C[C@@H](OC(C)=O)[C@@]2(O)C1	64.1	25.3	35.4	1.49	43.1
